# Like-named read-outs stand apart in the source and are kept apart here.
# Legend:
# [1] = target: T1, human PMK (Homo sapiens, UniProt Q15126); details: read-out: affinity of natural substrates; cited from earlier work
# T1 sequence (Q15126 1-192): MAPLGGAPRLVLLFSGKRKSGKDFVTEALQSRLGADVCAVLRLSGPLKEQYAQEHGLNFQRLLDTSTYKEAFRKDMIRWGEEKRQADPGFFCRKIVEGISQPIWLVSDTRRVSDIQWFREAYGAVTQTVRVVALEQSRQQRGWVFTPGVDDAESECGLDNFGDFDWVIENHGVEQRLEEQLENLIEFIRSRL
# [2] = target: T1, human PMK; assay: Fluorescence titration; assay type: binding
# Method in brief: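 N-terminally His6-tagged human PMK was expressed in E. coli BL21(DE3) Rosetta and purified on Ni-Sepharose. Titration used 5 µM PMK in 20 mM potassium phosphate, 5 mM DTT, 100 mM KCl, 10% glycerol, pH 6.5, at 25 °C. Excitation was 295 nm, with emission recorded over 300–400 nm. The bound-minus-free intensity difference was fitted against ligand concentration to a one-site specific binding equation.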
Kd [2],Compound,Kd [1]
–,"Nc1ncnc2c1ncn2[C@@H]1O[C@H](COP(=O)(O)OP(=O)(O)O)[C@@H](O)[C@H]1O [ADP, adenosine diphosphate]",19.9 ± 9 µM
–,"Nc1ncnc2c1ncn2[C@@H]1O[C@H](COP(=O)(O)OP(=O)(O)OP(=O)(O)O)[C@@H](O)[C@H]1O [ATP, adenosine-5'-triphosphate]",29 ± 6 µM
61 ± 19.5 µM,O=c1cc(-c2ccc(O)c(O)c2)oc2cc(O)cc(O)c12 [luteolin],–

# Source: PMC3544975 (Biochemical and biophysical research communications, 2012)
